# Numbered stars: 1 amine (or outer) side, 2 acyl side, 3 side chain; on linkers, the order of the positions; unused ones are H or OH. Bridge positions count the residues as written; N and C are the ends. Square brackets hold non-standard residues; d marks the D form. Peptide text beside a SMILES is read from it. * marks the point of attachment. X1 = O=C1C[C@@H](C(=O)[*:2])N([*:1])C[C@H]1CS[C@@H]1CN2CCC1CC2; NMePhe(4-NMe2) = CN[C@@H](Cc1ccc(N(C)C)cc1)C(=O)O; Picolinoyl(3-OH) = O=C(c1ncccc1O)*; Phg = N[C@H](C(=O)O)c1ccccc1; dAbu = CC[C@@H](N)C(=O)O
# Legend:
# Assay type in all cases: functional
# [1] = test system: Mycobacteroides abscessus; assay: Antimicrobial activity against Mycobacterium abscessus isolate MC879 on day 4 by broth microdilution method; conditions: isolate MC879, 96 h
# [2] = test system: Mycolicibacterium smegmatis; assay: Antimicrobial activity against Mycobacterium smegmatis transformed with erm allele Mycobacterium abscessus isolate MC879 preincubated with 2 ug/ml erythromycin for 20 to 24 hrs by broth microdilution method
# [3] = test system: Mycolicibacterium smegmatis; assay: Antimicrobial activity against Mycobacterium smegmatis transformed with erm allele Mycobacterium abscessus isolate MC1082 preincubated with 2 ug/ml erythromycin for 20 to 24 hrs by broth microdilution method
# [4] = test system: Mycobacteroides abscessus; assay: Antimicrobial activity against Mycobacterium abscessus isolate MC1028 on day 4 by broth microdilution method; conditions: isolate MC1028, 96 h
# [5] = test system: Mycolicibacterium smegmatis; assay: Antimicrobial activity against Mycobacterium smegmatis transformed with erm allele Mycobacterium abscessus isolate MC720 preincubated with 2 ug/ml erythromycin for 20 to 24 hrs by broth microdilution method
# [6] = test system: Mycolicibacterium smegmatis; assay: Antimicrobial activity against Mycobacterium smegmatis transformed with erm allele Mycobacterium abscessus isolate MC879 by broth microdilution method
# [7] = test system: Mycobacteroides abscessus; assay: Antimicrobial activity against Mycobacterium abscessus isolate MC958 at day 7 by broth microdilution method; conditions: isolate MC958, 168 h
# Procedure, shortened: (§1)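 Clarithromycin MIC by broth microdilution following CLSI guidelines. Organisms were preincubated […], for 3 days before the assay. This allowed at least two generations, judged by the rise in turbidity. The MIC was read at the stated day, with incubation extended from day 3 to as long as 14 days.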
# [8] = test system: Mycobacteroides abscessus; assay: Antimicrobial activity against Mycobacterium abscessus isolate MC1028 at day 7 by broth microdilution method; conditions: isolate MC1028, 168 h
# Procedure, shortened: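 Clarithromycin MIC by CLSI-conforming broth microdilution. Before testing, cultures were preincubated for 3 days, either in medium alone or in clarithromycin or erythromycin (tested range 0.01–1 μg/ml). Preincubation ran for at least two generations, judged by turbidity increase. Plates were read on day 3 and on extended incubation at days 5 to 14.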
# [9] = test system: Mycolicibacterium smegmatis; assay: Antimicrobial activity against Mycobacterium smegmatis transformed with erm allele Mycobacterium abscessus isolate MC958 preincubated with 2 ug/ml erythromycin for 20 to 24 hrs by broth microdilution method
# [10] = test system: Mycolicibacterium smegmatis; assay: Antimicrobial activity against Mycobacterium smegmatis transformed with erm allele Mycobacterium abscessus isolate MC719 by broth microdilution method
# [11] = test system: Mycolicibacterium smegmatis; assay: Antimicrobial activity against Mycobacterium smegmatis transformed with erm allele Mycobacterium abscessus isolate MC1028 by broth microdilution method
# [12] = test system: Mycolicibacterium smegmatis; assay: Antimicrobial activity against Mycobacterium smegmatis transformed with erm allele Mycobacterium abscessus isolate MC958 by broth microdilution method
# [13] = test system: Mycolicibacterium smegmatis; assay: Antimicrobial activity against Mycobacterium smegmatis transformed with erm allele Mycobacterium abscessus isolate MAB30 preincubated with 2 ug/ml erythromycin for 20 to 24 hrs by broth microdilution method
# [14] = test system: Mycolicibacterium smegmatis; assay: Antimicrobial activity against Mycobacterium smegmatis transformed with erm allele Mycobacterium abscessus isolate MAB30 by broth microdilution method
# [15] = test system: Mycolicibacterium smegmatis; assay: Antimicrobial activity against Mycobacterium smegmatis transformed with erm allele Mycobacterium abscessus isolate MC719 preincubated with 2 ug/ml erythromycin for 20 to 24 hrs by broth microdilution method
# [16] = test system: Mycobacteroides abscessus; assay: Antimicrobial activity against Mycobacterium abscessus isolate MC879 at day 7 by broth microdilution method; conditions: isolate MC879, 168 h; procedure, shortened: as §1
# [17] = test system: Mycolicibacterium smegmatis; assay: Antimicrobial activity against Mycobacterium smegmatis transformed with erm allele Mycobacterium abscessus isolate MC1082 by broth microdilution method
# [18] = test system: Mycolicibacterium smegmatis; assay: Antimicrobial activity against Mycobacterium smegmatis transformed with erm allele Mycobacterium abscessus isolate MC1028 preincubated with 2 ug/ml erythromycin for 20 to 24 hrs by broth microdilution method
# [19] = test system: Mycobacteroides abscessus; assay: Antimicrobial activity against Mycobacterium abscessus isolate MC958 on day 4 by broth microdilution method; conditions: isolate MC958, 96 h
# [20] = test system: Mycolicibacterium smegmatis; assay: Antimicrobial activity against Mycobacterium smegmatis transformed with erm allele Mycobacterium abscessus isolate MC720 by broth microdilution method
# [21] = test system: Mycolicibacterium smegmatis; assay: Antimicrobial activity against Mycobacterium smegmatis transformed with erm allele Mycobacterium abscessus isolate MC879-2 by broth microdilution method
# [22] = test system: Mycolicibacterium smegmatis; assay: Antimicrobial activity against Mycobacterium smegmatis transformed with erm allele Mycobacterium abscessus isolate MC879-2 preincubated with 2 ug/ml erythromycin for 20 to 24 hrs by broth microdilution method
# [23] = test system: Mycobacteroides abscessus; assay: Antimicrobial activity against Mycobacterium abscessus isolate MC879 at day 5 preincubated with 0.1 ug/ml for 3 days by broth microdilution method
# Procedure, shortened: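 To test inducible resistance, cultures were preincubated for 3 days in clarithromycin or erythromycin, within 0.01–1 μg/ml. The period was set so cultures passed at least two generations, judged by turbidity increase. Clarithromycin MIC was then determined by CLSI-conforming broth microdilution and read on the stated day, from day 3 up to 14.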
SMILES,MIC [1],MIC [2],MIC [3],MIC [4],MIC [5],MIC [6],MIC [7],MIC [8],MIC [9],MIC [10],MIC [11],MIC [12],MIC [13],MIC [14],MIC [15],MIC [16],MIC [17],MIC [18],MIC [20],MIC [23],other results
CC[C@H]1OC(=O)[C@H](C)C(=O)[C@H](C)[C@@H](O[C@@H]2O[C@H](C)C[C@H](N(C)C)[C@H]2O)[C@](C)(OC)C[C@@H](C)C(=O)[C@H](C)[C@H]2N(CCCCn3cnc(-c4cccnc4)c3)C(=O)O[C@]12C [TELITHROMYCIN],32 µg/mL,> 128 µg/mL,4 µg/mL,32 µg/mL,> 128 µg/mL,8 µg/mL,> 128 µg/mL,> 128 µg/mL,> 128 µg/mL,8 µg/mL,4 µg/mL,8 µg/mL,4 µg/mL,4 µg/mL,> 128 µg/mL,> 128 µg/mL,4 µg/mL,4 µg/mL,8 µg/mL,–,MIC [19]: 32 µg/mL
CC[C@H]1OC(=O)[C@H](C)[C@@H](O[C@H]2C[C@@](C)(OC)[C@@H](O)[C@H](C)O2)[C@H](C)[C@@H](O[C@@H]2O[C@H](C)C[C@H](N(C)C)[C@H]2O)[C@](C)(O)C[C@@H](C)C(=O)[C@H](C)[C@@H](O)[C@]1(C)O [ERYTHROMYCIN],–,> 128 µg/mL,4 µg/mL,–,> 128 µg/mL,32 µg/mL,–,–,> 128 µg/mL,32 µg/mL,4 µg/mL,32 µg/mL,4 µg/mL,4 µg/mL,> 128 µg/mL,–,4 µg/mL,4 µg/mL,32 µg/mL,–,MIC [21]: 32 µg/mL; MIC [22]: > 128 µg/mL
CC[C@H]1NC(=O)[C@@H](NC(=O)c2ncccc2O)[C@@H](C)OC(=O)[C@H](c2ccccc2)NC(=O)[C@@H]2CC(=O)[C@H](CS[C@@H]3CN4CCC3CC4)CN2C(=O)[C@H](Cc2ccc(N(C)C)cc2)N(C)C(=O)[C@@H]2CCCN2C1=O [QUINUPRISTIN] ({Picolinoyl(3-OH)}-T[dAbu]P[NMePhe(4-NMe2)][X1][Phg]; ester 1-C),64 µg/mL,128 µg/mL,128 µg/mL,64 µg/mL,128 µg/mL,128 µg/mL,> 256 µg/mL,> 256 µg/mL,128 µg/mL,128 µg/mL,128 µg/mL,128 µg/mL,128 µg/mL,128 µg/mL,128 µg/mL,> 256 µg/mL,128 µg/mL,128 µg/mL,128 µg/mL,64 µg/mL,–
CCC[C@@H]1C[C@@H](C(=O)N[C@@H]([C@H]2O[C@H](SC)[C@H](O)[C@@H](O)[C@H]2O)[C@H](C)Cl)N(C)C1 [CLINDAMYCIN],64 µg/mL,> 512 µg/mL,32 µg/mL,64 µg/mL,> 512 µg/mL,64 µg/mL,> 256 µg/mL,> 256 µg/mL,> 512 µg/mL,64 µg/mL,32 µg/mL,64 µg/mL,32 µg/mL,32 µg/mL,> 512 µg/mL,> 256 µg/mL,32 µg/mL,32 µg/mL,64 µg/mL,64 µg/mL,–

# — ChEMBL document CHEMBL1649139, “A novel gene, erm(41), confers inducible macrolide resistance to clinical isolates of Mycobacterium abscessus but is absent from Mycobacterium chelonae” (2009)
